Results from ChEMBL document CHEMBL2331437, “Meroterpenoid pigments from the basidiomycete Albatrellus ovinus” (J Nat Prod, 2013).

Test system: A549
Assay: Cytotoxicity against human A549 cells after 48 hrs by MTT assay
Type: functional, cell-based
Details: A549, 48 h
Method in brief: (§1)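 Cells grown in RPMI-1640 or DMEM with 10% FBS, 37 °C, 5% CO2. Seeded at 1 × 10^5 cells/mL; adherent lines allowed 12 h to attach, suspension cells seeded just before dosing. Compounds at various concentrations in triplicate, 48 h. MTT (100 μg per well) 4 h at 37 °C, SDS lysis, OD 595 nm; IC50 by Reed and Muench method.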

Compound	IC50 [µM]
COC(=O)c1c(O)cc(O)c(C/C=C(\C)CC/C=C(\C)CCC=C(C)C)c1C [ALBATRELIN A]	> 40
COc1cc(C)c(O)c2c1C=C[C@@](C)(CC/C=C(\C)CCC=C(C)C)O2 [ALBATRELIN B]	> 40
CC(C)=CCC/C(C)=C/CC[C@]1(C)C=Cc2c(C)cc(O)cc2O1 [ALBATRELIN C]	> 40
CC(C)=CCC/C(C)=C/CC/C(C)=C/Cc1c(O)cc(C)c2c1oc1c3c(c(O)c(C)c12)O[C@](C)(CC/C=C(\C)CCC=C(C)C)C=C3 [ALBATRELIN D]	> 40
CC(C)=CCC/C(C)=C/CC/C(C)=C/CC1=C(O)C(=O)C(C)=C(c2c(O)cc(O)c(C/C=C(\C)CC/C=C(\C)CCC=C(C)C)c2C)C1=O [ALBATRELIN E]	> 40
CC(C)=CCC/C(C)=C/CC/C(C)=C/CC12C(=O)C=C(C)C(=O)C1(O)Oc1c3c(c(O)c(C)c12)O[C@](C)(CC/C=C(\C)CCC=C(C)C)C=C3 (stereo partly drawn) [ALBATRELIN F]	> 40
CC(C)=CCC/C(C)=C/CC[C@]1(C)C=Cc2c(O)cc(C)cc2O1 [CONFLUENTIN]	18.5

Test system: MCF7
Assay: Cytotoxicity against human MCF7 cells after 48 hrs by MTT assay
Type: functional, cell-based
Details: MCF7, 48 h
Method in brief: as §1

Compound	IC50 [µM]
COC(=O)c1c(O)cc(O)c(C/C=C(\C)CC/C=C(\C)CCC=C(C)C)c1C [ALBATRELIN A]	> 40
COc1cc(C)c(O)c2c1C=C[C@@](C)(CC/C=C(\C)CCC=C(C)C)O2 [ALBATRELIN B]	> 40
CC(C)=CCC/C(C)=C/CC[C@]1(C)C=Cc2c(C)cc(O)cc2O1 [ALBATRELIN C]	> 40
CC(C)=CCC/C(C)=C/CC/C(C)=C/Cc1c(O)cc(C)c2c1oc1c3c(c(O)c(C)c12)O[C@](C)(CC/C=C(\C)CCC=C(C)C)C=C3 [ALBATRELIN D]	> 40
CC(C)=CCC/C(C)=C/CC/C(C)=C/CC1=C(O)C(=O)C(C)=C(c2c(O)cc(O)c(C/C=C(\C)CC/C=C(\C)CCC=C(C)C)c2C)C1=O [ALBATRELIN E]	> 40
CC(C)=CCC/C(C)=C/CC/C(C)=C/CC12C(=O)C=C(C)C(=O)C1(O)Oc1c3c(c(O)c(C)c12)O[C@](C)(CC/C=C(\C)CCC=C(C)C)C=C3 (stereo partly drawn) [ALBATRELIN F]	> 40
CC(C)=CCC/C(C)=C/CC[C@]1(C)C=Cc2c(O)cc(C)cc2O1 [CONFLUENTIN]	23

Test system: not listed separately
Assay: Cytotoxicity against human […] cells after 48 hrs by MTT assay
Type: functional, cell-based
Details: not given
Method in brief: as §1

Compound	IC50 [µM]
COC(=O)c1c(O)cc(O)c(C/C=C(\C)CC/C=C(\C)CCC=C(C)C)c1C [ALBATRELIN A]	> 40
COc1cc(C)c(O)c2c1C=C[C@@](C)(CC/C=C(\C)CCC=C(C)C)O2 [ALBATRELIN B]	> 40
CC(C)=CCC/C(C)=C/CC[C@]1(C)C=Cc2c(C)cc(O)cc2O1 [ALBATRELIN C]	> 40
CC(C)=CCC/C(C)=C/CC/C(C)=C/Cc1c(O)cc(C)c2c1oc1c3c(c(O)c(C)c12)O[C@](C)(CC/C=C(\C)CCC=C(C)C)C=C3 [ALBATRELIN D]	> 40
CC(C)=CCC/C(C)=C/CC/C(C)=C/CC1=C(O)C(=O)C(C)=C(c2c(O)cc(O)c(C/C=C(\C)CC/C=C(\C)CCC=C(C)C)c2C)C1=O [ALBATRELIN E]	> 40
CC(C)=CCC/C(C)=C/CC/C(C)=C/CC12C(=O)C=C(C)C(=O)C1(O)Oc1c3c(c(O)c(C)c12)O[C@](C)(CC/C=C(\C)CCC=C(C)C)C=C3 (stereo partly drawn) [ALBATRELIN F]	> 40
CC(C)=CCC/C(C)=C/CC[C@]1(C)C=Cc2c(O)cc(C)cc2O1 [CONFLUENTIN]	17.1

Test system: HL-60
Assay: Cytotoxicity against human HL60 cells after 48 hrs by MTT assay
Type: functional, cell-based
Details: HL-60, 48 h
Method in brief: as §1

Compound	IC50 [µM]
COC(=O)c1c(O)cc(O)c(C/C=C(\C)CC/C=C(\C)CCC=C(C)C)c1C [ALBATRELIN A]	> 40
COc1cc(C)c(O)c2c1C=C[C@@](C)(CC/C=C(\C)CCC=C(C)C)O2 [ALBATRELIN B]	> 40
CC(C)=CCC/C(C)=C/CC[C@]1(C)C=Cc2c(C)cc(O)cc2O1 [ALBATRELIN C]	> 40
CC(C)=CCC/C(C)=C/CC/C(C)=C/Cc1c(O)cc(C)c2c1oc1c3c(c(O)c(C)c12)O[C@](C)(CC/C=C(\C)CCC=C(C)C)C=C3 [ALBATRELIN D]	> 40
CC(C)=CCC/C(C)=C/CC/C(C)=C/CC1=C(O)C(=O)C(C)=C(c2c(O)cc(O)c(C/C=C(\C)CC/C=C(\C)CCC=C(C)C)c2C)C1=O [ALBATRELIN E]	> 40
CC(C)=CCC/C(C)=C/CC/C(C)=C/CC12C(=O)C=C(C)C(=O)C1(O)Oc1c3c(c(O)c(C)c12)O[C@](C)(CC/C=C(\C)CCC=C(C)C)C=C3 (stereo partly drawn) [ALBATRELIN F]	> 40
CC(C)=CCC/C(C)=C/CC[C@]1(C)C=Cc2c(O)cc(C)cc2O1 [CONFLUENTIN]	15.1
